KCNQ1 inh: inhibitors of human KCNQ1 channel, primary screen, cell-based, thallium flux, high-throughput; Potassium voltage-gated channel subfamily KQT member 1 (Homo sapiens), P51787; 310,000 compounds, 1.3% hits; CHO-K1 KCNQ1, FluxOR thallium flux fluorescence; active compounds read high; B-score at 10 µM; AID 2642, 2010;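 active means compounds whose thallium flux B-score, printed positive for inhibition, exceeds three library SD while starting fluorescence stays within three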;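 further: channel opened by potassium depolarization with thallium stimulus after 20 min compound exposure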
hERG protect: hERG rescue from dofetilide block, primary screen, cell-based, CHO-hERG, FluxOR thallium flux, dofetilide IC70; dofetilide IC70 present; AID 1511, 2009; 310,000 compounds, 0.51% hits; activation (rescue from dofetilide block), less the hit threshold, % at 10 µM; Voltage-gated inwardly rectifying potassium channel KCNH2 (Homo sapiens), Q12809;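 active means activation above the mean of controls blocked by dofetilide plus 5 SD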;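 further: thallium influx through hERG after potassium depolarization seen as dye fluorescence rise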
KCNK3 inh: human KCNK3 channel inhibitors, primary screen, CHO cells, FluxOR thallium flux, B-score | 340,000 compounds, 0.84% hits | B-score at 10 µM | FluxOR fluorescence; active compounds read low | AID 602410, 2012;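 active means B-score under library mean minus 4 SD, starting fluorescence ratio at most library mean plus 5 SD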;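 further: more negative B-score means stronger inhibition of thallium flux through KCNK3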
Kir21 inh: inhibitors of mouse Kir2.1 inward-rectifier potassium channel; HEK293-Kir2.1, FluxOR thallium flux fluorescence; active compounds read low; B-score at 10 µM; 310,000 compounds, 0.85% hits;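 active means fluorescence ratio B-score at or below minus 3 SD of library scores, with starting-brightness B-score within 2 SD, cut at about -4.2 in these data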;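 further: channel flux triggered by added potassium and thallium sulfate stimulus; B-score of peak minus minimum fluorescence over baseline after thallium stimulus; more negative B-score means stronger Kir2.1 block with less thallium influx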
Target sequence (P35561 whole entry, looked up): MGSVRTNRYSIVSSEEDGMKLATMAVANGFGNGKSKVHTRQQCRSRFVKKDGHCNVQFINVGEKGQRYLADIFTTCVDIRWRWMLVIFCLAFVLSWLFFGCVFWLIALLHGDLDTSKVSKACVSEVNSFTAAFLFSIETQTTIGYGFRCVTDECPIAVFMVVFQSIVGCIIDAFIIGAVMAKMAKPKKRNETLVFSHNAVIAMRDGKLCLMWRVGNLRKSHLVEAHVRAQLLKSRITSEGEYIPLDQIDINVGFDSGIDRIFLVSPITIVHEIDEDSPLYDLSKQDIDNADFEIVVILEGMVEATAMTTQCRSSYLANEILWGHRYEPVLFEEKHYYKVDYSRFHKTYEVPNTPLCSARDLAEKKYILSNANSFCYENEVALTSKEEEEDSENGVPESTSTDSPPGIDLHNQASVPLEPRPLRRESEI
KCNQ1 pot: potentiators or activators of KCNQ1 channel, primary screen, cell-based, thallium flux, high-throughput; AID 2648, 2010; Potassium voltage-gated channel subfamily KQT member 1 (Homo sapiens), P51787; 310,000 compounds, 0.35% hits; CHO-K1 KCNQ1, thallium flux FluxOR fluorescence; active compounds read high; B-score at 10 µM;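 active means fluorescence ratio B-score, a plate-corrected score, at least three library SD, with initial intensity B-score within 5 SD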
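Assay system: CHO-K1 cells stably expressing KCNQ1; Medium: assay buffer with matched DMSO; Also added: K+/Tl+ depolarizing stimulus; Dosing: single dose; Timing: dye 90 min, compound 20 min, room temperature; Measured by: kinetic FluxOR thallium fluorescence, 10-s 1-Hz baseline, 110-s post-stimulus read; Read-out: peak-minus-minimum fluorescence over initial fluorescence, negative-control normalized, B-scored.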
KCNK9 inh: KCNK9 potassium channel inhibitors, primary screen, HEK293 cells, thallium flux | B-score at 10 µM | FluxOR thallium flux fluorescence; active compounds read low | Potassium channel subfamily K member 9 (Homo sapiens), Q9NPC2 | 310,000 compounds, 1.2% hits;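 active means ratio B-score over 3 SD below the library mean, with starting fluorescence within 5 SD of its mean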;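 further: negative B-score means less thallium flux so channel inhibition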
Of the large screens only hits and unclear results are named; the others gave an inactive call. Sampled rows, rich in hits. Any-hit rate of the full collection: about 3.7%.

CCOc1ccc(S(=O)(=O)N2CCC(C(=O)N3CCCC3)CC2)cc1C	none
Cc1nc(SCC(=O)c2cccs2)c2oc3ccccc3c2n1	KCNQ1 inh 10
OCC1(CCCc2ccccc2)CCN(Cc2cc(F)ccc2F)CC1	Kir21 inh -4.39
Cc1ccc(C(C(=O)NC(C)(C)C)N(Cc2cccnc2)C(=O)C(=O)NC2CCCCC2)o1 (configuration not stated)	hERG protect 33
Cc1cc(C)cc(C(=O)NC(CC(N)=O)c2ccc(N3CCN(c4ccccc4)CC3)c([N+](=O)[O-])c2)c1 (configuration not stated)	none
COc1ccc(OC)c(S(=O)(=O)Nc2ccc3c(c2)N(C(C)=O)CCC3)c1	KCNQ1 pot 13
COc1ccc(C2CC(O)(c3ccccc3)Oc3cc(OC)c(OC)c(OC)c32)cc1 (configuration not stated)	none
COc1cccc(C2(O)CCN(C(=O)C3CCC3)CC2)c1	hERG protect 4.8
CN(Cc1ccccc1F)C(=O)CCNC(=O)c1ccc(C(C)(C)C)cc1	none (no result: KCNQ1 inh, hERG protect, Kir21 inh, KCNQ1 pot, KCNK9 inh)
Cc1cccc(NC(=O)CCc2c(C)nc3ncnn3c2C)n1	hERG protect 6.4
CCN(CC)P(=O)(Nc1ccc(C)cc1Br)c1ccc(N(C)C)cc1NC(=O)c1ccco1 (configuration not stated)	KCNQ1 inh 7
CCOCCCN(C)C1CCN(C(=O)c2oc3ccccc3c2NC(=O)c2ccc(F)cc2)CC1	none
CCCN(CC1CC1)C(=S)Nc1ccccc1F	hERG protect 11.1
Cc1ccc(CNS(=O)(=O)c2ccc3c(c2)NC(=O)CS3)cc1	none
CC[n+]1c(/C=C/N(C)c2ccccc2)oc2ccccc21	KCNQ1 inh 8
Cc1c(-c2ccccc2)nc2ccccc2c1C(=O)OCC(=O)Nc1ncc(C(F)(F)F)cc1Cl	KCNQ1 inh 9
CCOc1ccc(N2Nc3n[nH]c(N)c3N2)cc1	hERG protect 37
O=C(Nc1ccncc1)C1CCN(S(=O)(=O)c2c(Cl)cccc2Cl)CC1	KCNK9 inh -6.99
FC(F)Sc1ccc(NC(=S)NC2CCC(NC(=S)Nc3ccc(SC(F)F)cc3)CC2)cc1 (configuration not stated)	none
CCN1CCN(C(c2cccs2)C(C)NC(=S)Nc2cc(C)ccc2C)CC1 (configuration not stated)	Kir21 inh -5.5
CCC1CCCCN1C(=S)NC(=O)c1cccs1 (configuration not stated)	hERG protect 5.3, KCNQ1 pot 8
C[C@@H](C(=O)O)[C@H]1C[C@]1(C)[C@H](NC(=O)OCc1ccccc1)c1ccccc1	none
Brc1cc2c(cc1-c1nc3ccccc3s1)OCO2	KCNK9 inh -7.12
COc1ccc(N2CCN(C(=O)Cc3ccc(OC)c(OC)c3)CC2)cc1	none
CCCN1C=CC(=CC=C(C#N)C#N)C=C1	KCNQ1 inh 8
CCOc1ccc(OCC)c(NC(=O)CCCN2C(=O)c3cccnc3C2=O)c1	hERG protect 7.5
COc1ccc(C(C[N+](=O)[O-])c2c(-c3ccccc3)cc3ccccn23)cc1OC (configuration not stated)	none
O=S(=O)(c1ccc(SCc2cccc(Cl)c2)nc1)N1CCCC1	KCNK3 inh -9.52 (no result: KCNQ1 inh, hERG protect, Kir21 inh, KCNQ1 pot, KCNK9 inh)
Cc1ccc(CN(C)C(=O)CN2C(=O)NC(c3ccccc3)(c3ccccc3)C2=O)c(C)c1	none (no result: KCNQ1 inh, hERG protect, Kir21 inh, KCNQ1 pot, KCNK9 inh)
CCCCN(C(=O)c1ccc([N+](=O)[O-])o1)c1c(N)n(CCCC)c(=O)[nH]c1=O	none
CCC(=O)N(Cc1c(C)nn(-c2ccccc2)c1Cl)c1ccc(Cl)cc1	KCNQ1 inh 6
Clc1ccc(OCCCN2CCCC2)cc1Cl	none
CCN(CC(=O)Nc1ccc(OC)cc1)C(=O)c1ccc(N2C(=O)CCC2=O)cc1	none (no result: KCNQ1 inh, hERG protect, Kir21 inh, KCNQ1 pot, KCNK9 inh)
CN(C)CCNC(=S)NC1CCCCC1	none
Cc1ccc(-c2ccc(/C=N/NC(=O)c3ccccc3O)o2)cc1	KCNQ1 pot 8 (no result: KCNK3 inh)
COc1cc(/C=N/NC(=O)CC#N)ccc1Oc1nc(Cl)ncc1F	none
COc1ccc(C(=O)N/N=C/c2sc(N3CCOCC3)nc2-c2ccccc2)cc1OC	none
CSC(C(=O)c1cc2ccccc2o1)c1ccccc1 (configuration not stated)	KCNQ1 pot 15
O=C(Nc1cccc(NC(=O)c2ccc(Cl)cc2Cl)c1)c1cccnc1	none
Cc1ccc(NC(=O)C(=O)NNC(=O)c2cccs2)cc1	hERG protect 20.4, KCNQ1 pot 40
CCN(CC(=O)Nc1c(F)cccc1F)C(=O)CC1CCCCC1	none (no result: KCNQ1 inh, hERG protect, Kir21 inh, KCNQ1 pot, KCNK9 inh)
CC(C)(C)Nc1nc(-c2ccc3c(c2)CCN3C(=O)C2CC2)cs1	none
CCCCc1n[nH]c(=S)n1Cc1ccc(Cl)cc1	KCNK9 inh -10
Cc1ccc(-c2cccc(-c3cc(=O)oc4ccc(C(C)(C)C)cc34)c2)cc1	none (no result: KCNQ1 inh, hERG protect, Kir21 inh, KCNQ1 pot, KCNK9 inh)
Cc1cccc(Nc2nc(-c3ccc(O)cc3O)cs2)n1	none
COc1cccc2cc(CC(=O)c3ccc(C)c(C)c3)c(=O)oc12	none
Cc1cc(C(C)(C)C)cc(C)c1C[n+]1ccc2ccccc2c1	KCNQ1 inh 7
COc1cc(C(C[N+](=O)[O-])c2c(-c3ccccc3)cc3ccccn23)cc(OC)c1OC (configuration not stated)	KCNK9 inh -7.87
CCn1c2ccccc2c2cc(NC(=O)c3cccc(OC)c3OC)ccc21	none
CC(C)c1ccccc1OCCCCN1CCCCC1	Kir21 inh -5
CN1CCN(Cc2ccc(Sc3ccc(Cl)cc3)c([N+](=O)[O-])c2)CC1	Kir21 inh -5.3
O=C(Nc1ccccn1)c1ccc(Cl)c(S(=O)(=O)N2CCOCC2)c1	none
Cc1ccc(Nc2nc3ccc(Cl)cc3n3cnnc23)cc1F	none
COc1ccc(Cl)cc1NC(=O)COC(=O)Cc1cc(OC)c(OC)c(OC)c1	none (no result: KCNQ1 inh, hERG protect, Kir21 inh, KCNQ1 pot, KCNK9 inh)
COc1ccccc1NNC(=O)c1cc(C(C)(C)C)nn1Cc1ccccc1	KCNQ1 inh 6
CCc1ccc(/C=N/NC(=O)c2cc(-c3ccccc3OC)nc3ccccc23)s1	KCNQ1 inh 6
CCN(Cc1ccccc1)S(=O)(=O)c1ccc(C(=O)N(CCCN(C)C)c2nc3cc4c(cc3s2)OCCO4)cc1	KCNQ1 inh 7
CC(NC(=O)/C(C#N)=C/c1ccc([N+](=O)[O-])o1)c1ccccc1 (configuration not stated)	Kir21 inh -7.7

Compound activity (PubChem)
